Data from ChEMBL document CHEMBL4414558, “Dehydroabietylamine Ureas and Thioureas as Tyrosyl-DNA Phosphodiesterase 1 Inhibitors That Enhance the Antitumor Effect of Temozolomide on Glioblastoma Cells” (J Nat Prod, 2019).

Legend:
U-937 = test: Cytotoxicity activity against human U937 cells assessed as reduction in cell viability incubated for 72 hrs by MTT assay; format: cell-based; conditions: U-937, 72 h
[1] = Cytotoxicity activity against human SK-MEL-8 cells assessed as reduction in cell viability incubated for 72 hrs by MTT assay; format: cell-based
[2] = molecular target: Tyrosyl-DNA phosphodiesterase 1 (Homo sapiens, UniProt Q9NUW8, H493R); test: Inhibition of recombinant TDP1 H493R mutant (unknown origin) using 5'-(5,6 FAM-aac gtc agg gtc ttc c-BHQ1)-3' as substrate measured every 55 secs for 8 mins by fluorescence based assay
Tyrosyl-DNA phosphodiesterase 1 (Homo sapiens, UniProt Q9NUW8, H493R), sequence (Q9NUW8 whole entry H493R): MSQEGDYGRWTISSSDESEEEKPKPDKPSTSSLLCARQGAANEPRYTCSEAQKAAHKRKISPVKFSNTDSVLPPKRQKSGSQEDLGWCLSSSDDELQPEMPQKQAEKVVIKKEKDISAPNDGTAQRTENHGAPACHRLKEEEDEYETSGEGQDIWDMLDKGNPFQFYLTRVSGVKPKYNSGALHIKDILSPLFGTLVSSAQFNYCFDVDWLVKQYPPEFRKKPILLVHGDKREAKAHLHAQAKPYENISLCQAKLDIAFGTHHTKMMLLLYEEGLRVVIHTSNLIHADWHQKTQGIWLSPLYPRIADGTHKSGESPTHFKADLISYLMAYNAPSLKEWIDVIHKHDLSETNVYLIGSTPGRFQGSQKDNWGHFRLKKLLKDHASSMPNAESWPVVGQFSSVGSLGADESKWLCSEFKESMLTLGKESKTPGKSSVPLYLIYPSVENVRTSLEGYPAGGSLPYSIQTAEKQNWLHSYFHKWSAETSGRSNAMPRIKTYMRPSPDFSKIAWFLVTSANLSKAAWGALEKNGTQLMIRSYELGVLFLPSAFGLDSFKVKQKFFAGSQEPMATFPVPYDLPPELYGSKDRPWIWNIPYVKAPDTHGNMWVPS
Procedure, shortened: (§1)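 Purified TDP1, either wild-type or the H493R mutant, tested against the fluorogenic substrate. The IC50 is the compound concentration that cuts enzyme activity by 50%.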

[3] = molecular target: Poly [ADP-ribose] polymerase 1 (Homo sapiens) (UniProt P09874); test: Inhibition of PARP1 (unknown origin) assessed as residual activity at 100 uM relative to control
Poly [ADP-ribose] polymerase 1 (Homo sapiens), sequence (P09874 whole entry): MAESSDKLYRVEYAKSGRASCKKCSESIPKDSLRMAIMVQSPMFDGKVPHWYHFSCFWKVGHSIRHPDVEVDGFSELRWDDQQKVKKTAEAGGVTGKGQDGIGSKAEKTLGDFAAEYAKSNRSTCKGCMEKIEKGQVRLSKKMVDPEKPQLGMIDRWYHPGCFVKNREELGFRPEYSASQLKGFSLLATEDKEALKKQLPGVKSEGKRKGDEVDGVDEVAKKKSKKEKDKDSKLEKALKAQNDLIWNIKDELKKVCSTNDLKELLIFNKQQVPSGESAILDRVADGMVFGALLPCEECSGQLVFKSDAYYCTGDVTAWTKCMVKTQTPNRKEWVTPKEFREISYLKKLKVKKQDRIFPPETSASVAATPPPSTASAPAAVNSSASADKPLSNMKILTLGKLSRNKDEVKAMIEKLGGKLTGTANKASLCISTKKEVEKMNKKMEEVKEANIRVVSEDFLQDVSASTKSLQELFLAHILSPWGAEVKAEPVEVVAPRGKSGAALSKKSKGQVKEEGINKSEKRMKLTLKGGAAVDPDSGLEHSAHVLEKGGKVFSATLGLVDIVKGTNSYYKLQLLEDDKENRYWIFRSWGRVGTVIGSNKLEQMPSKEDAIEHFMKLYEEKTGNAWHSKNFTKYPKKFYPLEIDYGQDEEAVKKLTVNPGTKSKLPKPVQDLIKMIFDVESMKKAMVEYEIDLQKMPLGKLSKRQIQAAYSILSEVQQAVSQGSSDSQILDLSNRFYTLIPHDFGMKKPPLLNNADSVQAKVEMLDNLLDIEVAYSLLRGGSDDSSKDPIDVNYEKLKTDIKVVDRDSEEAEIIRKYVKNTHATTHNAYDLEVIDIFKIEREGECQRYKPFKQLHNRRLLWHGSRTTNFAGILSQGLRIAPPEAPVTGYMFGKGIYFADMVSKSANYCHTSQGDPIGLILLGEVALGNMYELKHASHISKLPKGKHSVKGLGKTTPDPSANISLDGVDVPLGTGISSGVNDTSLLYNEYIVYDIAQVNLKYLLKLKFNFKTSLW

A549 = test: Cytotoxicity activity against human A549 cells assessed as reduction in cell viability incubated for 72 hrs by MTT assay; format: cell-based; conditions: A549, 72 h
[4] = molecular target: Tyrosyl-DNA phosphodiesterase 1 (Homo sapiens, UniProt Q9NUW8); test: Inhibition of recombinant TDP1 (unknown origin) using 5'-(5,6 FAM-aac gtc agg gtc ttc c-BHQ1)-3' as substrate measured every 55 secs for 8 mins by fluorescence based assay; procedure, shortened: as §1
Tyrosyl-DNA phosphodiesterase 1 (Homo sapiens, UniProt Q9NUW8), sequence (Q9NUW8 whole entry): as the sequence (Q9NUW8 whole entry H493R) above, with R493H counted along it

[5] = molecular target: Poly [ADP-ribose] polymerase 2 (Homo sapiens) (UniProt Q9UGN5); test: Inhibition of PARP2 (unknown origin) assessed as residual activity at 100 uM relative to control
Poly [ADP-ribose] polymerase 2 (Homo sapiens), sequence (Q9UGN5 whole entry): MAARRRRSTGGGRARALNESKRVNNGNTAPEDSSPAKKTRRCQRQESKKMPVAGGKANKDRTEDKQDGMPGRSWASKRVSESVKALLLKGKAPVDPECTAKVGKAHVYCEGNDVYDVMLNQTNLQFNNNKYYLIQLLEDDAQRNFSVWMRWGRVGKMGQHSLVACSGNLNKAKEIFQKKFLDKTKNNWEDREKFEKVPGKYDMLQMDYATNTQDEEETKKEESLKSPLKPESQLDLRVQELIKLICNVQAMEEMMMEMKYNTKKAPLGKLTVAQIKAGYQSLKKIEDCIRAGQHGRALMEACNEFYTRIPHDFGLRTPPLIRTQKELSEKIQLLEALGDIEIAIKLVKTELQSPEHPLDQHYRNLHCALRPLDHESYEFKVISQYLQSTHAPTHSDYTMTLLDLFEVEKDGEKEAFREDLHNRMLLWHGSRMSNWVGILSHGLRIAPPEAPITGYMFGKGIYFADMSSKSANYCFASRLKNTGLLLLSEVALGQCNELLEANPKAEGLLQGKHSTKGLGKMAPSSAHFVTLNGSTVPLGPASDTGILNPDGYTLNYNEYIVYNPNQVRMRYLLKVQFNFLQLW

U-87 MG [6] = test: Cytotoxicity activity against human U87MG cells assessed as reduction in cell viability incubated for 72 hrs by MTT assay; format: cell-based, U-87MG ATCC
[7] = Cytotoxicity activity against human MDA-MB cells assessed as reduction in cell viability incubated for 72 hrs by MTT assay; format: cell-based
MCF7 = test: Cytotoxicity activity against human MCF7 cells assessed as reduction in cell viability incubated for 72 hrs by MTT assay; format: cell-based; conditions: MCF7, 72 h
WI-38 = test: Cytotoxicity activity against human WI38 cells assessed as reduction in cell viability incubated for 72 hrs by MTT assay; format: cell-based; conditions: WI-38, 72 h
U-87 MG [8] = test: Potentiation of TMZ-induced cytotoxicity against human U87MG cells assessed as reduction in cell viability at 100 uM incubated for 72 hrs in presence of 2500 uM TMZ by MTT assay relative to TMZ alone; format: functional, U-87MG ATCC
T98G = test: Cytotoxicity activity against human T98G cells assessed as reduction in cell viability incubated for 72 hrs by MTT assay; format: cell-based
SNB-19 [9] = test: Potentiation of TMZ-induced cytotoxicity against human SNB19 cells assessed as cell viability at 75 uM incubated for 72 hrs in presence of 2000 uM TMZ by MTT assay (Rvb =100%); format: functional
SNB-19 [10] = test: Potentiation of TMZ-induced cytotoxicity against human SNB19 cells assessed as combination index at 100 uM incubated for 72 hrs in presence of 1250 uM TMZ by MTT assay; format: functional
U-87 MG [11] = test: Potentiation of TMZ-induced cytotoxicity against human U87MG cells assessed as cell viability at 100 uM incubated for 72 hrs in presence of 2000 uM TMZ by MTT assay (reference value: 100%); format: functional, U-87MG ATCC
SNB-19 [12] = test: Potentiation of TMZ-induced cytotoxicity against human SNB19 cells assessed as combination index at 75 uM incubated for 72 hrs in presence of 2000 uM TMZ by MTT assay; format: functional
SNB-19 [13] = test: Potentiation of TMZ-induced cytotoxicity against human SNB19 cells assessed as reduction in cell viability at 75 uM incubated for 72 hrs in presence of 2000 uM TMZ by MTT assay relative to TMZ alone; format: functional
SNB-19 [14] = test: Potentiation of TMZ-induced cytotoxicity against human SNB19 cells assessed as reduction in cell viability at 100 uM incubated for 72 hrs in presence of 1250 uM TMZ by MTT assay relative to TMZ alone; format: functional
U-87 MG [15] = test: Potentiation of TMZ-induced cytotoxicity against human U87MG cells assessed as combination index at 100 uM incubated for 72 hrs in presence of 2500 uM TMZ by MTT assay; format: functional, U-87MG ATCC
SNB-19 [16] = test: Cytotoxicity activity against human SNB19 cells assessed as reduction in cell viability incubated for 72 hrs by MTT assay; format: cell-based; conditions: SNB-19, 72 h
U-87 MG [17] = test: Potentiation of TMZ-induced cytotoxicity against human U87MG cells assessed as reduction in cell viability at 100 uM incubated for 72 hrs in presence of 2000 uM TMZ by MTT assay relative to TMZ alone; format: functional, U-87MG ATCC
U-87 MG [18] = test: Potentiation of TMZ-induced cytotoxicity against human U87MG cells assessed as combination index at 100 uM incubated for 72 hrs in presence of 2000 uM TMZ by MTT assay; format: functional, U-87MG ATCC
U-87 MG [19] = test: Potentiation of TMZ-induced cytotoxicity against human U87MG cells assessed as cell viability at 100 uM incubated for 72 hrs in presence of 2500 uM TMZ by MTT assay (reference value: 100%); format: functional, U-87MG ATCC
SNB-19 [20] = test: Potentiation of TMZ-induced cytotoxicity against human SNB19 cells assessed as cell viability at 100 uM incubated for 72 hrs in presence of 1250 uM TMZ by MTT assay (Rvb =100%); format: functional

IC50 [2] [µM]	Activity [3] [%]	IC50 [4] [µM]	Activity [5] [%]	Structure (SMILES)	IC50 (U-937) [µM]	IC50 [1] [µM]	IC50 (A549) [µM]	IC50 (U-87 MG [6]) [µM]	IC50 [7] [µM]	IC50 (MCF7) [µM]	IC50 (WI-38) [µM]	fold change (FC) (U-87 MG [8])	IC50 (T98G) [µM]	Activity (SNB-19 [9]) [%]	CI (SNB-19 [10])	Activity (U-87 MG [11]) [%]	CI (SNB-19 [12])	fold change (FC) (SNB-19 [13])	CI (U-87 MG [15])	IC50 (SNB-19 [16]) [µM]	other results
19.3	79	0.1	107	CC(C)c1ccc2c(c1)CC[C@H]1[C@](C)(CNC(=O)NC34CC5CC(CC(C5)C3)C4)CCC[C@]21C		> 100	> 100	> 100	> 100			1.7	> 100	63.7	0.25	72	0.13	1.6	0.43	> 100	fold change (FC) (SNB-19 [14]): 1.6; fold change (FC) (U-87 MG [17]): 1.4; CI (U-87 MG [18]): 0.44; Activity (U-87 MG [19]): 58.2%; Activity (SNB-19 [20]): 61.3%
> 50	100	3.7	116	CCNC(=O)NC[C@]1(C)CCC[C@]2(C)c3ccc(C(C)C)cc3CC[C@@H]12	34.8	> 100	> 100	> 100	> 100				> 100							< 10	
5.4	92	0.09	94	CC(C)c1ccc2c(c1)CC[C@H]1[C@](C)(CNC(=O)NCC3(C)CC(NC(=O)NC[C@]4(C)CCC[C@]5(C)c6ccc(C(C)C)cc6CC[C@@H]45)CC(C)(C)C3)CCC[C@]21C (some centres not stated)	> 100	> 100	> 100	> 100	> 100	> 100	> 100	1.1	> 100	89	0.97	109.2	0.34	1.1	0.77	> 100	CI (U-87 MG [18]): 1.7; Activity (U-87 MG [19]): 90.9%; Activity (SNB-19 [20]): 97.3%
> 50	110	1.49	114	CNC(=S)NC[C@]1(C)CCC[C@]2(C)c3ccc(C(C)C)cc3CC[C@@H]12	16.8	> 100	19.7	> 100	> 100				73.3							< 10	
39.2	96	0.5	99	CC(C)c1ccc2c(c1)CC[C@H]1[C@](C)(CNC(=O)NC3CCCCC3)CCC[C@]21C	> 100	> 100	> 100	> 100	> 100	> 100	52		> 100							< 10	

Second part, the molecule before the results:

Structure (SMILES)	IC50 [2] [µM]	Activity [3] [%]	IC50 [4] [µM]	Activity [5] [%]	IC50 (U-937) [µM]	IC50 [1] [µM]	IC50 (A549) [µM]	IC50 (U-87 MG [6]) [µM]	IC50 [7] [µM]	IC50 (MCF7) [µM]	IC50 (WI-38) [µM]	fold change (FC) (U-87 MG [8])	IC50 (T98G) [µM]	Activity (SNB-19 [9]) [%]	CI (SNB-19 [10])	Activity (U-87 MG [11]) [%]	CI (SNB-19 [12])	fold change (FC) (SNB-19 [13])	CI (U-87 MG [15])	IC50 (SNB-19 [16]) [µM]	other results
CC(C)c1ccc2c(c1)CC[C@H]1[C@](C)(CNC(=S)Nc3ccccc3)CCC[C@]21C	19.9	98	0.71	116	> 100	> 100	> 100	> 100	> 100	26	70										
CCNC(=S)NC[C@]1(C)CCC[C@]2(C)c3ccc(C(C)C)cc3CC[C@@H]12	> 50	100	2.3	116	18.7	> 100	> 100	> 100	> 100				> 100							< 10	
CC(C)c1ccc2c(c1)CC[C@H]1[C@](C)(CNC(=O)Nc3ccc(Cl)cc3)CCC[C@]21C	34.1	93	0.28	93	15	> 100	> 100	> 100	> 100	52	> 100		21.2							< 10	
CC(C)c1ccc2c(c1)CC[C@H]1[C@](C)(CNC(=O)Nc3ccccc3)CCC[C@]21C	24.1	106	0.95	129	> 100	> 100	> 100	> 100	> 100	> 100	> 100		> 100							17	
C=CCNC(=S)NC[C@]1(C)CCC[C@]2(C)c3ccc(C(C)C)cc3CC[C@@H]12	> 50	104	0.57	98	22.2	> 100	100	> 100	> 100	10	50		> 100							< 10	
CC(C)c1ccc2c(c1)CC[C@H]1[C@](C)(CNC(=O)NCCCCCCNC(=O)NC[C@]3(C)CCC[C@]4(C)c5ccc(C(C)C)cc5CC[C@@H]34)CCC[C@]21C	9.3	99	0.19	142	> 100	> 100	> 100	> 100	> 100	> 100	> 100	1.7	> 100	70.3	0.92	109.8	0.15	1.4	0.43	> 100	CI (U-87 MG [18]): 1.79; Activity (U-87 MG [19]): 59.3%; Activity (SNB-19 [20]): 88.9%
Cc1ccc(NC(=O)NC[C@]2(C)CCC[C@]3(C)c4ccc(C(C)C)cc4CC[C@@H]23)cc1NC(=O)NC[C@]1(C)CCC[C@]2(C)c3ccc(C(C)C)cc3CC[C@@H]12	5.4	83	0.11	135	> 100	> 100	> 100	> 100	> 100	> 100	> 100	1.2	> 100	84.4	0.99	100.7	0.27	1.2	0.63	> 100	CI (U-87 MG [18]): 1.03; Activity (U-87 MG [19]): 82.1%; Activity (SNB-19 [20]): 99.5%
